The values below come from ChEMBL document CHEMBL1124564, “Ester derivatives of 2,6-bis(1-pyrrolidinylmethyl)-4-benzamidophenol as short-acting antiarrhythmic agents. 1” (J Med Chem, 1989).

The term half-life denotes the time in which the quantity being followed falls by half.

In brackets after ≈: the same amount, converted by molar mass.

The species entered for one series is Cavia porcellus. Nature of the series: Inhibition of acetylstrophantidin induced arrhythmia in guinea pig isolated right atria. The class given is functional. To be noted: read-out: ED50 (the source's name). Put shortly:
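Isolated atrium in prewarmed 37 °C Krebs on an isometric force transducer, tension about 500 mg, equilibrated 1 h. Arrhythmogen (ethanolic stock) added at 5.0 μg/mL, raised to 7.5 μg/mL after 30 min if no arrhythmia. After 45 min, compound given in incremental doses every 20 min. ED is the cumulative dose restoring sinus rhythm for at least 3 min.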

Series [1] can be described thus: Distribution coefficient of compound was determined in octanol-water system. The class given is physicochemical.
The species entered for a further series is Canis familiaris. The series can be described thus: Inhibition of ouabain induced arrhythmia in the dog. The class given is functional, Canis lupus familiaris. Put shortly: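 Adult male mongrel dogs (10–17 kg) under pentobarbital (30 mg/kg iv), intubated, spontaneous breathing, lead II ECG. Ouabain iv bolus: 40 μg/kg, then 20 μg/kg at 30 min, then 5–10 μg/kg every 15 min until stable ventricular arrhythmia (>95% ectopic complexes) lasted 15 min. Compound infused iv at 0.5 mg/kg per min until sinus rhythm held ≥10 min.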

Series [2] in a line: Biological half-life was evaluated in whole human blood. It counts as ADME, organism-based. Put shortly: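 Fresh heparinized blood from male volunteers and compound in saline preincubated separately 5 min at 37 °C, then mixed 1:1 (final 25 μg/mL) and shaken at 37 °C for 0, 1, 2.5, 5.0, 10, 20, 30 and 60 min. Stopped with acetonitrile, proteins spun down, supernatant assayed by HPLC on phenyl column. Half-life is the time to 50% loss of compound.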

With `O=C(O)Cc1cc(CN2CCCC2)c(O)c(CN2CCCC2)c1`, in the series filed under Cavia porcellus, the EC50 was over 200 µg/mL.
Regarding `CC(C)OC(=O)CCc1cc(CN2CCCC2)c(O)c(CN2CCCC2)c1`, the Distribution coefficient in series [1] was found to be 0.62. Besides, the EC50 in the series listed under Cavia porcellus amounted to 4 µg/mL (≈ 10.7 µM).
The compound `CC(C)COC(=O)Cc1cc(CN2CCCC2)c(O)c(CN2CCCC2)c1` yielded a Distribution coefficient in series [1] of 1.25. In the series filed under Canis familiaris, this compound showed an Active dose of 11.8 mg/kg. Besides, the half-life in series [2] is 8.7 min. For the same compound, the EC50 in the series listed under Cavia porcellus came out at 5 µg/mL (≈ 13.4 µM).
With `CCCCOC(=O)CCCc1cc(CN2CCCC2)c(O)c(CN2CCCC2)c1`, in series [1], the Distribution coefficient turned out to be 12.8. The half-life in series [2] was 0.77 min. Moreover, in the series listed under Cavia porcellus, the EC50 was determined as 0.33 µg/mL (≈ 0.82 µM).
In turn, `CC(C)OC(=O)Cc1cc(CN2CCCC2)c(O)c(CN2CCCC2)c1` registered a Distribution coefficient in series [1] of 0.39. The EC50 in the series filed under Cavia porcellus is 1 µg/mL (≈ 2.77 µM).
`O=C(O)c1cc(CN2CCCC2)c(O)c(CN2CCCC2)c1` gave an Active dose in the series filed under Canis familiaris of over 60 mg/kg. The EC50 in the series filed under Cavia porcellus is over 30 µg/mL.
In the case of `CC(C)OC(=O)c1cc(CN2CCCC2)c(O)c(CN2CCCC2)c1`, the Distribution coefficient in series [1] was 0.37. Also, the EC50 in the series filed under Cavia porcellus was 11.4 µg/mL (≈ 32.9 µM).
Take `CC(C)COC(=O)CCCc1cc(CN2CCCC2)c(O)c(CN2CCCC2)c1`: in series [1], the Distribution coefficient was 7.24. In series [2], this compound came in with a half-life of 1.96 min. The EC50 in the series listed under Cavia porcellus is 2 µg/mL (≈ 4.97 µM).
With `CCCCOC(=O)CCc1cc(CN2CCCC2)c(O)c(CN2CCCC2)c1`, the Distribution coefficient in series [1] came out at 2. The Active dose in the series listed under Canis familiaris amounted to 11 mg/kg. In addition, the half-life in series [2] is 22.1 min. In the series filed under Cavia porcellus, the EC50 was found to be 2.5 µg/mL (≈ 6.43 µM).
Take `CCOC(=O)CCc1ccc(NC(=O)c2cc(CN3CCCC3)c(O)c(CN3CCCC3)c2)cc1`: in the series filed under Canis familiaris, the Active dose turned out to be 10.9 mg/kg.
The same measure, in the same setting: to `CCOC(=O)/C=C/c1ccc(NC(=O)c2cc(CN3CCCC3)c(O)c(CN3CCCC3)c2)cc1` belongs 17.5 mg/kg.
The compound `CC(C)COC(=O)CCc1cc(CN2CCCC2)c(O)c(CN2CCCC2)c1` returned a Distribution coefficient in series [1] of 1.54. This compound came in with an Active dose in the series listed under Canis familiaris of 5 mg/kg. In addition, the half-life in series [2] amounted to 25.9 min. In the series filed under Cavia porcellus, the EC50 amounted to 14 µg/mL (≈ 36 µM).
In the series filed under Canis familiaris, `CCOC(=O)c1ccccc1NC(=O)c1cc(CN2CCCC2)c(O)c(CN2CCCC2)c1` displayed an Active dose of 1.75 mg/kg.
`CCOC(=O)Cc1cc(CN2CCCC2)c(O)c(CN2CCCC2)c1`: the Distribution coefficient in series [1] is listed as 0.18. For the same compound, the Active dose in the series listed under Canis familiaris was over 7.5 mg/kg. Besides, the EC50 in the series filed under Cavia porcellus was 17.2 µg/mL (≈ 49.6 µM).
As for `CC(C)COC(=O)c1cc(CN2CCCC2)c(O)c(CN2CCCC2)c1`, the Distribution coefficient in series [1] worked out at 1.47. Moreover, the EC50 in the series filed under Cavia porcellus is 2.3 µg/mL (≈ 6.38 µM).
Consider `CCCOC(=O)CCc1cc(CN2CCCC2)c(O)c(CN2CCCC2)c1`, for which, in series [1], the Distribution coefficient worked out at 0.78. Further, in the series listed under Canis familiaris, the Active dose is 3 mg/kg. Further, in series [2], the half-life turned out to be 36.1 min. Further, the EC50 in the series listed under Cavia porcellus turned out to be 7 µg/mL (≈ 18.7 µM).
For `CCCOC(=O)Cc1cc(CN2CCCC2)c(O)c(CN2CCCC2)c1` the same measures were 0.43, 8.8 mg/kg, 18.5 min and 10.3 µg/mL (≈ 28.6 µM).
`CCC(C)OC(=O)c1cc(CN2CCCC2)c(O)c(CN2CCCC2)c1` (configuration not stated) had a Distribution coefficient in series [1] of 1.12. The same compound showed an Active dose in the series filed under Canis familiaris of 6.8 mg/kg. Further, in the series listed under Cavia porcellus, the EC50 was determined as 6.7 µg/mL (≈ 18.6 µM).
In the case of `O=C(O)CCc1cc(CN2CCCC2)c(O)c(CN2CCCC2)c1`, in the series listed under Cavia porcellus, the EC50 was over 1000 µg/mL.
For `CCCCOC(=O)Cc1cc(CN2CCCC2)c(O)c(CN2CCCC2)c1`, the Distribution coefficient in series [1] is given as 1.5. The same compound gave an Active dose in the series filed under Canis familiaris of 7.3 mg/kg. This compound had a half-life in series [2] of 9.5 min. For the same compound, the EC50 in the series listed under Cavia porcellus turned out to be 13.3 µg/mL (≈ 35.5 µM).
For the compound `CCOC(=O)c1ccc(NC(=O)c2cc(CN3CCCC3)c(O)c(CN3CCCC3)c2)cc1`, the Active dose in the series filed under Canis familiaris came to 19 mg/kg.
With `O=C(Nc1ccccc1)c1cc(CN2CCCC2)c(O)c(CN2CCCC2)c1`, the Distribution coefficient in series [1] was determined as 0.42. Besides, the Active dose in the series filed under Canis familiaris came to 2.5 mg/kg. Moreover, in the series filed under Cavia porcellus, the EC50 is 11 µg/mL (≈ 29 µM).
In series [2], `CCCOC(=O)CCCc1cc(CN2CCCC2)c(O)c(CN2CCCC2)c1` registered a half-life of 2.1 min.
In turn, `O=C(NCC1CCCCN1)c1cc(OCC(F)(F)F)ccc1OCC(F)(F)F` (configuration not stated) [FLECAINIDE] displayed a Distribution coefficient in series [1] of 13.71. The Active dose in the series filed under Canis familiaris is 2.3 mg/kg. For the same compound, the EC50 in the series filed under Cavia porcellus amounted to 6 µg/mL (≈ 14.5 µM).
For `CCN(CC)CC(=O)Nc1c(C)cccc1C` [LIDOCAINE], in that order: 19.19, 10.1 mg/kg and 6 µg/mL (≈ 25.6 µM).
